Source: paper PMC10499406 (Clinical and Translational Science, 2023)
Read-outs that look alike come from different tables or passages of the source.

Legend:
[1] = Plasma PK of metabolite indacenyl amine after GDC‐2394; format: in vivo, human
human whole blood = details: cited from earlier work
[2] = Safety: adverse events and laboratory findings in healthy volunteers; format: in vivo, human
How it was run: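 Healthy volunteers receiving at least one dose of study drug formed the safety population. End points were incidence and severity of AEs, and baseline changes in vital signs, clinical laboratory tests and 12-lead ECG. DDI stage: one cohort of nine, test compound given fasted with co-administered midazolam. Other stages: single oral 150–1800 mg; 300 or 900 mg b.i.d.; 600 mg fasted then after high-fat meal.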

clinical [3] = details: human, in vivo, 600 mg, fasted period, n = 8, mean
[4] = for C min: steady‐state (day 7), n = 6, mean
IL‐1β [5] = assay: Ex vivo LPS/ATP stimulation of whole blood from participants: IL‐1β production; format: cell-based, human; details: for maximum mean inhibition of IL‐1β production: relative to baseline
How it was run: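 Whole blood from participants was drawn predose and at postdose timepoints. MAD dosing was oral 300 or 900 mg b.i.d. on days 1–6 plus one morning dose on day 7, fasted. Blood was stimulated ex vivo with an LPS plus ATP cocktail. Secreted IL-1β was the mean of two technical replicates. Inhibition = [1−(postdose/predose stimulated level)]×100%. IC90 came from a sigmoid Emax fit against time-matched plasma drug levels (HPLC-MS/MS).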

[6] = cynomolgus monkey, 4‐week study; cited from earlier work
[7] = cited from earlier work
IL‐18 = assay: Ex vivo LPS/ATP stimulation of whole blood from participants: IL‐18 production; format: cell-based, human
clinical [8] = details: human, in vivo, po
[9] = 600 mg, high‐fat vs fasted
CYP3A4 [10] = system: CYP3A4
CYP3A4 [11] = assay: In vitro CYP3A4 induction assays and preliminary PBPK modeling; format: in vitro ADME; details: unpublished data
clinical [12] = details: human, in vivo, n = 6, mean; for AUC: AUC0–tau; for Cmax: C max
Urinary PK = format: in vivo, human; details: multiple b.i.d. dosing (MAD)
[13] = for DN AUC0–last / CL/F: SAD, fasted, n = 6, mean
IL‐1β [14] = details: patients with atherosclerosis and residual inflammation ref 8; cited from earlier work
CYP3A4 [15] = assay: clinical; details: human, in vivo
[16] = single 150‐mg, 450‐mg and 900‐mg doses
[17] = single doses of 600 mg, both fasted and high‐fat periods
[18] = 300 mg, MAD 300 mg b.i.d., first dose (day 1)
[19] = 300 mg, MAD 300 mg b.i.d., steady‐state (day 7)
[20] = 900 mg, MAD 900 mg b.i.d., first dose (day 1)
[21] = 900 mg, MAD 900 mg b.i.d., steady‐state (day 7)
[22] = 1‐hydroxymidazolam, day 10 vs day 1
[23] = midazolam 5 mg alone (reference, day 1), analyte 1‐hydroxymidazolam, n 9

## Nc1c2c(cc3c1CCC3)CCC2 [indacenyl amine, 1,2,3,5,6,7‐hexahydro‐s‐indacen‐4‐amine]
[1]; MAD 900‐mg b.i.d. cohort
  day 7 predose indacenyl amine concentration, range: 65.8 to 158 ng/mL
[1]; human, plasma, oral
  half-life: 36 to 49 h

## CN[C@@H]1COc2c(S(=O)(=O)NC(=O)Nc3c4c(cc5c3CCC5)CCC4)cnn2C1 [GDC‐2394, (S)‐N‐((1,2,3,5,6,7‐hexahydro‐s‐indacen‐4‐yl)carbamoyl)‐6‐(methylamino)‐6,7‐dihydro‐5H‐pyrazolo[5,1‐b][1,3]oxazine‐3‐sulfonamide]
Human whole blood
  in vitro human whole blood IC90: 0.639 µg/mL
Human whole blood; read-out: in vitro human whole blood IC90
  IC90: 1480 nM
[2]; DDI stage, after completion of GDC‐2394 dosing
  participants with events consistent with hepatic injury: Three
[2]; DDI stage, both participants
  time to recovery from severe DILI: ≤ 3 months
[2]; DDI stage, n = 9
  total number of events considered related to study treatment: 14
[2]; MAD 900 mg b.i.d., one subject, day 14
  peak elevation of ALT: 1.67 × the upper limit of normal [ULN]
[2]; MAD, all GDC‐2394 (n = 12)
  Subjects with at least one AE leading to dose modification/interruption: 0
  Subjects with at least one AE leading to withdrawal from treatment: 0
  Subjects with at least one AE with fatal outcome: 0
  Subjects with at least one grade 3–5 AE (at greatest intensity): 0
  Subjects with at least one related AE: 4 (33.3%)
  Subjects with at least one related serious AE: 0
  Subjects with at least one serious AE: 0
  Total number of AEs: 18
  Total number of deaths: 0
  Total number of subjects with at least one AE: 8 (66.7%)
  Total number of subjects withdrawn from study due to an AE: 0
[2]; SAD, all GDC‐2394 (n = 24)
  Subjects with at least one AE leading to dose modification/interruption: 0
  Subjects with at least one AE leading to withdrawal from treatment: 0
  Subjects with at least one AE with fatal outcome: 0
  Subjects with at least one grade 3–5 AE (at greatest intensity): 0
  Subjects with at least one related AE: 6 (25.0%)
  Subjects with at least one related serious AE: 0
  Subjects with at least one serious AE: 0
  Total number of AEs: 22
  Total number of deaths: 0
  Total number of subjects with at least one AE: 14 (58.3%)
  Total number of subjects withdrawn from study due to an AE: 0
Clinical [3]; C max, FE 600 mg single dose
  Cmax: 28000 ng/mL
Clinical [3]; T 1/2, FE 600 mg single dose
  half-life: 5.3 h
[4]; MAD 300 mg b.i.d.
  C min: 1820 ng/mL
[4]; MAD 900 mg b.i.d.
  C min: 9080 ng/mL
[4]; MAD stage
  interindividual variability of PK parameters, %CVs: less than 50%
[4]; MAD, both cohorts, from trough concentrations
  likely achievement of steady‐state: ≤ 2 days
[4]; both MAD cohorts (300 and 900 mg b.i.d.), steady‐state vs day 1
  accumulation ratios for Cmax and AUC0–tau: ~ 1
IL‐1β [5]; 300 mg b.i.d.
  mean inhibition of IL‐1β production sustained over the 7‐day dosing period: greater than 95%
IL‐1β [5]; 900 mg b.i.d.
  mean inhibition of IL‐1β production sustained over the 7‐day dosing period: greater than 99%
IL‐1β [5]; Homo sapiens, read-out: estimated plasma IC90 for IL‐1β inhibition
  IC90: ~2500 nM
IL‐1β [5]; single 150‐mg dose
  maximum mean inhibition of IL‐1β production: greater than 97%
IL‐1β [5]; [16]
  time for which maximum mean IL‐1β inhibition was sustained: ~ 8 h
IL‐1β [5]; single 450‐mg dose
  maximum mean inhibition of IL‐1β production: greater than 97%
IL‐1β [5]; single 900‐mg dose
  maximum mean inhibition of IL‐1β production: greater than 99%
IL‐1β [5]; single dose of 1800 mg
  mean inhibition of IL‐1β production: greater than or equal to 99%
  time for which mean IL‐1β inhibition was sustained: ~ 24 h
IL‐1β [5]; [17]
  mean inhibition of IL‐1β production: greater than 99%
  time for which mean IL‐1β inhibition was sustained: 8 h
[6]
  no‐observed‐adverse‐effect level (NOAEL): 600 mg/kg/day
[7]
  blood:plasma ratio: 0.6
IL‐18; 900‐mg b.i.d.
  mean inhibition of IL‐18 production across most of the 7‐day dosing period: greater than 99%
IL‐18; Homo sapiens, read-out: estimated plasma IC90 for IL‐18 inhibition
  IC90: ~2500 nM
IL‐18; all SAD cohorts
  inhibition of IL‐18 production (in words): Near‐complete or complete inhibition
IL‐18; [16]
  time for which IL‐18 inhibition was sustained: ~ 8 h
IL‐18; single 1800‐mg dose
  time for which IL‐18 inhibition was sustained: ~ 24 h
Clinical [8]
  half-life: 4.1 to 8.6 h
Clinical [8]; 150 mg
  AUC(0-t): 53.5 µg·h/mL
  Cmax: 8110 ng/mL
  Tmax: 2.1 h
  Vd/F: 16.7 L
  half-life: 4.1 h
Clinical [8]; 450 mg
  AUC(0-inf): 138 µg·h/mL
  AUC(0-t): 138 µg·h/mL
  Cmax: 22900 ng/mL
  Tmax: 2 h
  Vd/F: 30.2 L
  half-life: 5.8 h
Clinical [8]; 900 mg
  AUC(0-inf): 317 µg·h/mL
  AUC(0-t): 317 µg·h/mL
  Cmax: 50400 ng/mL
  Tmax: 2 h
  Vd/F: 34.9 L
  half-life: 6.8 h
Clinical [8]; 1800 mg
  AUC(0-inf): 739 µg·h/mL
  AUC(0-t): 738 µg·h/mL
  Cmax: 101000 ng/mL
  Tmax: 4 h
  Vd/F: 32.1 L
  half-life: 8.6 h
[9]
  decrease of AUC0–inf with a high‐fat meal: 14%
  decrease of AUC0–last with a high‐fat meal: 14%
  decrease of Cmax with a high‐fat meal: ~ 16%
CYP3A4 [10]; human, in vivo
  CYP3A4 induction potential / impact on systemic exposure of midazolam and 1‐hydroxymidazolam: minimal CYP3A4 induction potential
CYP3A4 [10]; in vivo
  CYP3A4 induction potential / impact on systemic exposure of midazolam and 1‐hydroxymidazolam: did not have an apparent impact
CYP3A4 [11]
  CYP3A4 induction potential: mild‐to‐moderate
Clinical [12]; [18]
  AUC: 82 µg·h/mL
  Cmax: 15300 ng/mL
Clinical [12]; [19]
  AUC: 92.2 µg·h/mL
  Cmax: 16400 ng/mL
Clinical [12]; [20]
  AUC: 301 µg·h/mL
  Cmax: 52700 ng/mL
Clinical [12]; [21]
  AUC: 327 µg·h/mL
  Cmax: 51000 ng/mL
Urinary PK
  mean fraction of drug excreted in urine 0 to 12 h postdose on day 7, range: 12.3% to 14.8
[13]; 150‐mg starting dose
  observed AUC relative to the preclinical prediction: approximately three‐fold
[13]; single oral 150 mg
  DN AUC0–last: 356 ng·h/mL/mg
[13]; single oral 450 mg
  CL/F: 3390 mL/h
  DN AUC0–last: 307 ng·h/mL/mg
[13]; single oral 900 mg
  CL/F: 3040 mL/h
  DN AUC0–last: 352 ng·h/mL/mg
[13]; single oral 1800 mg
  CL/F: 2590 mL/h
  DN AUC0–last: 410 ng·h/mL/mg
[13]; single oral doses 150–1800 mg
  increases in systemic exposure with dose (dose‐normalized Cmax and AUC0–last): approximately dose proportional
[13]; single oral doses across 150–1800 mg
  apparent clearance, range of mean values: 2590 to 3390 mL/h

## canakinumab: an anti‐IL‐1β antibody
IL‐1β [14]
  frequency of cardiovascular events: significantly reduced

## Cc1ncc2n1-c1ccc(Cl)cc1C(c1ccccc1F)=NC2 [Midazolam, midazolam, reference compound]
CYP3A4 [10]; human, in vivo
  AUC0–inf GMR: 97%
  AUC0–inf GMR (test/reference), estimate: 0.97
  AUC0–last GMR: 101%
  AUC0–last GMR (test/reference), estimate: 1.01
  C max GMR (test/reference), estimate: 1.12
  Cmax GMR: 112%
CYP3A4 [15]
  AUC(0-inf): 0.056 µg·h/mL
  AUC(0-t): 0.0538 µg·h/mL
  Cmax: 25.6 ng/mL
CYP3A4 [15]; 5 mg
  AUC(0-inf): 0.0578 µg·h/mL
  AUC(0-t): 0.0534 µg·h/mL
  Cmax: 22.9 ng/mL

## OCc1ncc2n1-c1ccc(Cl)cc1C(c1ccccc1F)=NC2 [1‐hydroxymidazolam]
CYP3A4 [10]; [22]
  AUC0–inf GMR: 90%
  AUC0–last GMR: 88%
  Cmax GMR: 92%
CYP3A4 [10]; [23]
  AUC0–inf, geometric LS mean: 0.0203 µg·h/mL
  AUC0–last, geometric LS mean: 0.0188 µg·h/mL
  C max, geometric LS mean: 9.25 ng/mL
